The source made the active and inactive calls. The calls are words filed in the database; no cut-off is given here.
Legend:
[1] = system: Staphylococcus aureus; experiment: Antimicrobial activity against Staphylococcus aureus at 64 uM by resazurin dye based assay; format: functional, organism-based
[2] = system: Candida albicans; experiment: Antimicrobial activity against Candida albicans at 64 uM by resazurin dye based assay; format: functional, organism-based
[3] = system: Escherichia coli; experiment: Antimicrobial activity against Escherichia coli at 64 uM by resazurin dye based assay; format: functional, organism-based
[4] = system: Mycobacterium tuberculosis; experiment: Antimicrobial activity against Mycobacterium tuberculosis at 64 uM by resazurin dye based assay; format: functional, organism-based
In short: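 Non-pathogenic Mycobacterium tuberculosis strain, part of a broader antimicrobial panel; compounds tested up to a maximum concentration of 64 μM.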

[5] = target: T1, Tyrosine--tRNA ligase (Escherichia coli (strain K12)) (UniProt P0AGJ9); experiment: (§1) Inhibition of Escherichia coli BL21(DE3) TyrRS overexpressed in Escherichia coli Rosetta2(DE3) assessed as reduction in tRNA aminoacylation at 5 uM preincubated with enzyme and substrate for 10 mins prior to ATP addition using 14C-labeled tyrosine and tRNA as substrate by liquid scintillation counting method
T1 sequence (whole entry): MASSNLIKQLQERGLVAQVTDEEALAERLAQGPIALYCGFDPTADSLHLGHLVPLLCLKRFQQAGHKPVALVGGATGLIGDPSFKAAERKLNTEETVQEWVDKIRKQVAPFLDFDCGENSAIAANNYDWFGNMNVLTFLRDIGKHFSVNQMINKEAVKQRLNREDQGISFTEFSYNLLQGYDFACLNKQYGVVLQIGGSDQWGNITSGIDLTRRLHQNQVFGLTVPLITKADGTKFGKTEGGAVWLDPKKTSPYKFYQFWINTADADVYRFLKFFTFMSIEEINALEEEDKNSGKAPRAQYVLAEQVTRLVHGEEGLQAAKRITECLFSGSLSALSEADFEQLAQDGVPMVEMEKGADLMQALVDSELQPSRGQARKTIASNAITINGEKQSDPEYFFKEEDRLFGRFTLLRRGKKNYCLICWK
In short: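 TyrRS counterpart of the radiolabeled aminoacylation assay, with test compounds at 5 μM.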

[6] = target: Isoleucine--tRNA ligase (Escherichia coli K-12) (UniProt P00956); experiment: as §1, with “ileRS” for “TyrRS”, “1” for “5”, “isoleucine” for “tyrosine”
Isoleucine--tRNA ligase (Escherichia coli K-12), sequence (P00956 whole entry): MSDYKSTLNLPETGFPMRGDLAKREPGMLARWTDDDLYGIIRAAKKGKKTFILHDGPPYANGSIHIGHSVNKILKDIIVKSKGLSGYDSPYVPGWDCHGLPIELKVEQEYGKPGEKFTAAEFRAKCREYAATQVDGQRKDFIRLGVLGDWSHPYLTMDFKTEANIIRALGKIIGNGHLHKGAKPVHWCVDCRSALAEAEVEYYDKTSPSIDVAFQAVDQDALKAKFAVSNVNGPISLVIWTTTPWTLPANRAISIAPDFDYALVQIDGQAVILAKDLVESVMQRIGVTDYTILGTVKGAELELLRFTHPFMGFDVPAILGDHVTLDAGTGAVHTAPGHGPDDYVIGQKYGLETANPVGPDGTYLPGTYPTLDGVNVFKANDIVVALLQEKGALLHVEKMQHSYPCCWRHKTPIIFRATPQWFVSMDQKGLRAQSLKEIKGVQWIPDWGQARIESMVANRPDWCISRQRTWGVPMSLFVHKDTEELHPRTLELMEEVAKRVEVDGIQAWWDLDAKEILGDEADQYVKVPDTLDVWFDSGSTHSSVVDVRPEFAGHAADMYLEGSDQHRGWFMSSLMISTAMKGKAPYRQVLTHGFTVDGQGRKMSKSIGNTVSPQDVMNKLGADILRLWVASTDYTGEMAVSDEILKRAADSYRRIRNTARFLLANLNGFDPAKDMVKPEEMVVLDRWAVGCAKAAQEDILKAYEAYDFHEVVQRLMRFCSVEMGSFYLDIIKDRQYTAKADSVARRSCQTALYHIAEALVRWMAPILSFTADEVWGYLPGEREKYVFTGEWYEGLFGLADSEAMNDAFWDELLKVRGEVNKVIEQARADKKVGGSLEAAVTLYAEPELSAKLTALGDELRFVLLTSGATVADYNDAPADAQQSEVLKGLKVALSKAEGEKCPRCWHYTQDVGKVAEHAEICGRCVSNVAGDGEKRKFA
In short: (§2)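 Radiolabeled aminoacylation with 10 nM IleRS, 25 μM 14C-isoleucine, 500 μM ATP and total E. coli tRNA at 2 mg/mL final. Activity normalized to enzyme without inhibitor. Triplicate measurements.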

[7] = target: Isoleucine--tRNA ligase (Escherichia coli K-12, UniProt P00956); experiment: as §1, with “ileRS” for “TyrRS”, “aminoacylation” for “aminoacylation at 5 uM”, “isoleucine” for “tyrosine”; conditions: read-out: Ki(app); in short: as §2
Isoleucine--tRNA ligase, sequence (P00956 whole entry): as above

[8] = target: Isoleucine--tRNA ligase (Escherichia coli K-12) (UniProt P00956); experiment: as §1, with “ileRS” for “TyrRS”, “0.5” for “5”, “isoleucine” for “tyrosine”; in short: as §2

For `N[C@@H](Cc1ccc(O)cc1)C(=O)NS(=O)(=O)OC[C@H]1OC[C@@H](OCCn2cc(-c3ccccc3)nn2)[C@H](O)[C@@H]1O`, the Activity [1] was “inactive”, the Activity [2] was “inactive” and the Activity [3] was “inactive”. For the same molecule, the Activity [4] was “inactive” and the inhibition [5] was “inactive”.

For `CC[C@H](C)[C@H](N)C(=O)NS(=O)(=O)OC[C@H]1OC[C@@H](CCn2cc(-c3ccccc3)nn2)[C@H](O)[C@@H]1O`, the Activity [1] was “inactive”, the Activity [2] was “inactive” and the inhibition [6] was “Active”. For the same molecule, the Activity [3] was “inactive” and the Activity [4] was “inactive”.

For `N[C@@H](Cc1ccc(O)cc1)C(=O)NS(=O)(=O)OC[C@H]1OC[C@@H](CCn2nnc(-c3ccccc3)n2)[C@H](O)[C@@H]1O`, the Activity [1] was “inactive”, the Activity [2] was “inactive” and the Activity [3] was “inactive”. The Activity [4] was “inactive” and the inhibition [5] was “inactive”.

In the case of `CC[C@H](C)[C@H](N)C(=O)NS(=O)(=O)OC[C@H]1OC[C@@H](CCCn2cc(-c3ccccc3)nn2)[C@H](O)[C@@H]1O`, the Ki [7] is reported as 88 nM, the Activity [1] is reported as “inactive” and the Activity [2] is reported as “inactive”. For the same molecule, the inhibition [8] was “Active”, the inhibition [6] was “Active” and the Activity [3] was “inactive”. The Activity [4] was “inactive”.

In the case of `N[C@@H](Cc1ccc(O)cc1)C(=O)NS(=O)(=O)OC[C@H]1OC[C@@H](CCn2cc(-c3ccccc3)nn2)[C@H](O)[C@@H]1O`, the Activity [1] is reported as “inactive”, the Activity [2] is reported as “inactive” and the Activity [3] is reported as “inactive”. For the same molecule, the Activity [4] was “inactive” and the inhibition [5] was “inactive”.

`CC[C@H](C)[C@H](N)C(=O)NS(=O)(=O)OC[C@H]1OC[C@@H](CCn2nnc(-c3ccccc3)n2)[C@H](O)[C@@H]1O` was tested, and the Activity [1] was “inactive”, the Activity [2] was “inactive” and the inhibition [6] was “Active”. For the same molecule, the Activity [3] was “inactive” and the Activity [4] was “inactive”.

For `CC[C@H](C)[C@H](N)C(=O)NS(=O)(=O)OC[C@H]1OC[C@@H](OCCn2cc(-c3ccccc3)nn2)[C@H](O)[C@@H]1O`, the Ki [7] was 114 nM, the Activity [1] was “inactive” and the Activity [2] was “inactive”. For the same molecule, the inhibition [8] was “Active”, the inhibition [6] was “Active” and the Activity [3] was “inactive”. For the same molecule, the Activity [4] was “inactive”.

Source: ChEMBL document CHEMBL4622955, “Phenyltriazole-functionalized sulfamate inhibitors targeting tyrosyl- or isoleucyl-tRNA synthetase” (Bioorg Med Chem, 2020)
